ChEMBL document CHEMBL2440064, “Synthesis and biological evaluation of 2-amino-5-aryl-3-benzylthiopyridine scaffold based potent c-Met inhibitors” (Bioorg Med Chem, 2013)
Active and inactive are the calls of the source. No cut-off for these calls is given here.

What was measured:
MKN-45 = assay: Antiproliferative activity against human MKN45 cells after 72 hrs; details: MKN-45, 72 h
MDA-MB-231 = assay: Antiproliferative activity against human MDA-MB-231 cells after 72 hrs; details: MDA-MB-231, 72 h
[1] = target: Hepatocyte growth factor receptor (Canis lupus familiaris) (UniProt Q75ZY9); assay: Inhibition of c-Met in MDCK cells assessed as HGF-induced cell scattering after 24 hrs by microscopic analysis; format: cell-based
How it was run: (§1)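 MDCK cells plated at 1,500/well in 96-well plates and allowed to form clusters over 24 h. Then 24 h with compound plus 50 ng/mL recombinant human HGF in FBS-free medium. Fixed in 4% paraformaldehyde 15 min at room temperature, stained with 0.2% crystal violet and imaged by microscopy.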

[2] = target: T1, TPR/MET fusion protein (Mus musculus) (UniProt P16056+F6ZDS4); assay: Inhibition of TPR/Met in mouse BAF3 cells assessed as inhibition of p44/42 phosphorylation at 0.08 to 10 uM after 2 hrs by Western blotting analysis; format: cell-based
How it was run: (§2)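 Cells grown to exponential phase, treated with compound 2 h at 37°C, lysed in 1× SDS sample buffer, resolved on 10% SDS-PAGE and transferred to nitrocellulose for immunoblotting.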

[3] = Half life in rat at 2 mg/kg, iv and 10 mg/kg, po; format: ADME, organism-based; details: in vivo
How it was run: (§3)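 Rat pharmacokinetics after a single intravenous dose (2 mg/kg) and a single oral dose (10 mg/kg).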

[4] = Clearance in rat at 2 mg/kg, iv and 10 mg/kg, po; format: ADME, organism-based; details: in vivo; how it was run: as §3
NCI-H661 = assay: Antiproliferative activity against human NCI-H661 cells after 72 hrs; details: NCI-H661, 72 h
[5] = target: T2, Hepatocyte growth factor receptor (Homo sapiens, UniProt P08581); assay: Inhibition of c-Met in gefitinib-resistant human HCC827 cells assessed as inhibition of p44/42 phosphorylation at 0.5 uM after 2 hrs by Western blotting analysis; format: cell-based; how it was run: as §2
[6] = Oral bioavailability in rat at 10 mg/kg; format: ADME, organism-based; details: in vivo
How it was run: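 Rats given a single iv dose (2 mg/kg) or a single po dose (10 mg/kg).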

[7] = target: Proto-oncogene tyrosine-protein kinase receptor Ret (Homo sapiens, UniProt P07949); assay: Inhibition of RET (unknown origin) using poly (Glu, Tyr) 4:1 as substrate after 60 mins by ELISA
How it was run: (§4)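 ELISA on wells precoated with 20 µg/mL poly(Glu,Tyr)4:1. Purified kinase with 10 µmol/L ATP in 50 mM HEPES pH 7.4, 50 mM MgCl₂, 0.5 mM MnCl₂, 0.2 mM Na₃VO₄, 1 mM DTT; 1% DMSO vehicle. 60 min at 37°C. Phosphotyrosine detected with PY99 antibody, then HRP anti-mouse IgG and o-phenylenediamine/H₂O₂, A490. Inhibition = [1−(A490/A490 control)]×100%; IC50 from curves.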

[8] = target: T3, Epidermal growth factor receptor (Homo sapiens, UniProt P00533); details: HCC827, at 0.5 µM
BaF3 = assay: Antiproliferative activity against mouse BAF3 cells expressing TPR/Met fusion protein after 72 hrs; format: functional, cell-based; details: BaF3, 72 h
How it was run: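 Cells seeded in 96-well plates, exposed next day to a range of compound concentrations and cultured 72 h; proliferation read by sulforhodamine B or CCK-8. IC50 as mean ± SD (μM) from three separate experiments.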

[9] = target: Hepatocyte growth factor receptor (Canis lupus familiaris) (UniProt Q75ZY9); assay: Inhibition of c-Met in MDCK cells assessed as HGF-induced cell scattering at 3 uM after 24 hrs by microscopic analysis; format: cell-based; how it was run: as §1
[10] = target: Fibroblast growth factor receptor 1 (Homo sapiens, UniProt P11362); assay: Inhibition of FGFR1 (unknown origin) using poly (Glu, Tyr) 4:1 as substrate after 60 mins by ELISA; how it was run: as §4
[11] = target: Platelet-derived growth factor receptor alpha (Homo sapiens, UniProt P16234); assay: Inhibition of PDGFRalpha (unknown origin) using poly (Glu, Tyr) 4:1 as substrate after 60 mins by ELISA; how it was run: as §4
[12] = target: Tyrosine-protein kinase receptor TYRO3 (Homo sapiens, UniProt Q06418); assay: Inhibition of TYRO3 (unknown origin) using poly (Glu, Tyr) 4:1 as substrate after 60 mins by ELISA; how it was run: as §4
[13] = Antiproliferative activity against human EBC1 cells after 72 hrs; details: EBC-1, 72 h
[14] = target: Tyrosine-protein kinase ABL1 (Homo sapiens, UniProt P00519); assay: Inhibition of Abl (unknown origin) using poly (Glu, Tyr) 4:1 as substrate after 60 mins by ELISA; how it was run: as §4
[15] = target: T2, Hepatocyte growth factor receptor; assay: Inhibition of c-Met in human HCC827/GR5 cells assessed as potentiation of gefitinib-induced cell growth inhibition at 0.5 uM after 72 hrs; format: cell-based
[16] = target: Proto-oncogene tyrosine-protein kinase Src (Homo sapiens, UniProt P12931); assay: Inhibition of c-Src (unknown origin) using poly (Glu, Tyr) 4:1 as substrate after 60 mins by ELISA
How it was run: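 Purified kinase incubated with 10 µmol/L ATP in wells pre-coated with 20 µg/mL poly(Glu,Tyr)4:1. Reaction ran 60 min at 37°C. Phosphotyrosine detected with PY99 antibody, then HRP anti-mouse IgG and o-phenylenediamine/H₂O₂, read at 490 nm. IC50 taken from inhibition curves.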

[17] = target: T1, TPR/MET fusion protein (Mus musculus); assay: Inhibition of TPR/Met phosphorylation in mouse NIH3T3 cells after 2 hrs by Western blotting analysis; format: cell-based; how it was run: as §2
NCI-H441 = assay: Antiproliferative activity against human NCI-H441 cells after 72 hrs; details: NCI-H441, 72 h
[18] = target: T2, Hepatocyte growth factor receptor; assay: Inhibition of c-Met in gefitinib-resistant human HCC827 cells assessed as inhibition of AKT phosphorylation at 0.5 uM after 2 hrs by Western blotting analysis; format: cell-based; how it was run: as §2
[19] = target: T2, Hepatocyte growth factor receptor; assay: Inhibition of c-Met phosphorylation in gefitinib-resistant human HCC827 cells at 0.5 uM after 2 hrs by Western blotting analysis; format: cell-based; how it was run: as §2
[20] = target: T2, Hepatocyte growth factor receptor; assay: Inhibition of c-Met in gefitinib-resistant human HCC827 cells assessed as inhibition of p44/42 phosphorylation at 0.5 uM after 2 hrs by Western blotting analysis in presence of gefitinib; format: cell-based; how it was run: as §2
[21] = target: T2, Hepatocyte growth factor receptor; assay: Competitive inhibition of c-Met (unknown origin) at 1.3 to 160 uM by Lineweaver-Burk plot analysis in presence of ATP
How it was run: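 ATP-competition version of the poly(Glu,Tyr)4:1 ELISA kinase assay (60 min, 37°C, PY99 antibody detection, A490) run at various ATP concentrations; Lineweaver-Burk plot constructed.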

[22] = target: T3, Epidermal growth factor receptor; assay: Inhibition of EGFR (unknown origin) using poly (Glu, Tyr) 4:1 as substrate after 60 mins by ELISA; how it was run: as §4
[23] = target: T2, Hepatocyte growth factor receptor; assay: Inhibition of c-Met in human MKN45 cells assessed as inhibition of p44/42 phosphorylation at 0.16 to 20 uM after 2 hrs by Western blotting analysis; format: cell-based; details: MKN-45; how it was run: as §2

T2 sequence (P08581 whole entry): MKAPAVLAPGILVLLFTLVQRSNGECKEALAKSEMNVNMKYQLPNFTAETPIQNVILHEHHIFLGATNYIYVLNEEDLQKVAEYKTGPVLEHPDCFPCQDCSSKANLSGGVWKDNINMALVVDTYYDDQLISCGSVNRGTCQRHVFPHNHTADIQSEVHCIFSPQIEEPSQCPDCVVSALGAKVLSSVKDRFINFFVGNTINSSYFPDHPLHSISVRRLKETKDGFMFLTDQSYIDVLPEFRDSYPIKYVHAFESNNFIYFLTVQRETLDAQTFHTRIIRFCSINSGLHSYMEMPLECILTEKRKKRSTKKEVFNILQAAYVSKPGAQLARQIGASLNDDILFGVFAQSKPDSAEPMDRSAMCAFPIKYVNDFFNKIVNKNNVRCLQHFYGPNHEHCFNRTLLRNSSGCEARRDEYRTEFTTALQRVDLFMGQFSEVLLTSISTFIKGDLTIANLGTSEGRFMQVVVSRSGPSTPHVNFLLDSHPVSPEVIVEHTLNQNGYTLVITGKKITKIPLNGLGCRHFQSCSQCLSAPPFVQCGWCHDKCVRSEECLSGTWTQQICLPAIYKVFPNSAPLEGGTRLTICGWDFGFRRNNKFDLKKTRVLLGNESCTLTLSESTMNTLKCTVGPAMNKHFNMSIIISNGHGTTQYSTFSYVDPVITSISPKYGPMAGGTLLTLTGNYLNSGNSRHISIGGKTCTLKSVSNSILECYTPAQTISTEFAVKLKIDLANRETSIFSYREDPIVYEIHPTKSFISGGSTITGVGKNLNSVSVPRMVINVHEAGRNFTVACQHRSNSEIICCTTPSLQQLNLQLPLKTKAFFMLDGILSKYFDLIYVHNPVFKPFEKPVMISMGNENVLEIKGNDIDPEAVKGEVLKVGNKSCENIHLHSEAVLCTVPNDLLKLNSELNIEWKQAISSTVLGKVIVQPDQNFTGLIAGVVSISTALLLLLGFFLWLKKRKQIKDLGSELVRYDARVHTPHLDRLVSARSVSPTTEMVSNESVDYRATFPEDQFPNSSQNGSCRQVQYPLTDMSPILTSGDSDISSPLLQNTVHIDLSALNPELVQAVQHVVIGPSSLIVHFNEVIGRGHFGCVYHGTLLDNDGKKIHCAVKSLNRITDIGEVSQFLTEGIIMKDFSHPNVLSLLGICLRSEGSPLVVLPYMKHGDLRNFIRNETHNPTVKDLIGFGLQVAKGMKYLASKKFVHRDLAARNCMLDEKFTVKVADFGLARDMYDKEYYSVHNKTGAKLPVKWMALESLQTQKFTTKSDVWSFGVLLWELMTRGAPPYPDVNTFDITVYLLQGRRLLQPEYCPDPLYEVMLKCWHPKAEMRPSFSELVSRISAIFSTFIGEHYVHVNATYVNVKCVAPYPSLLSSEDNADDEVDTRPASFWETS
Chain of Hepatocyte growth factor receptor (Canis lupus familiaris) (Q75ZY9 whole entry): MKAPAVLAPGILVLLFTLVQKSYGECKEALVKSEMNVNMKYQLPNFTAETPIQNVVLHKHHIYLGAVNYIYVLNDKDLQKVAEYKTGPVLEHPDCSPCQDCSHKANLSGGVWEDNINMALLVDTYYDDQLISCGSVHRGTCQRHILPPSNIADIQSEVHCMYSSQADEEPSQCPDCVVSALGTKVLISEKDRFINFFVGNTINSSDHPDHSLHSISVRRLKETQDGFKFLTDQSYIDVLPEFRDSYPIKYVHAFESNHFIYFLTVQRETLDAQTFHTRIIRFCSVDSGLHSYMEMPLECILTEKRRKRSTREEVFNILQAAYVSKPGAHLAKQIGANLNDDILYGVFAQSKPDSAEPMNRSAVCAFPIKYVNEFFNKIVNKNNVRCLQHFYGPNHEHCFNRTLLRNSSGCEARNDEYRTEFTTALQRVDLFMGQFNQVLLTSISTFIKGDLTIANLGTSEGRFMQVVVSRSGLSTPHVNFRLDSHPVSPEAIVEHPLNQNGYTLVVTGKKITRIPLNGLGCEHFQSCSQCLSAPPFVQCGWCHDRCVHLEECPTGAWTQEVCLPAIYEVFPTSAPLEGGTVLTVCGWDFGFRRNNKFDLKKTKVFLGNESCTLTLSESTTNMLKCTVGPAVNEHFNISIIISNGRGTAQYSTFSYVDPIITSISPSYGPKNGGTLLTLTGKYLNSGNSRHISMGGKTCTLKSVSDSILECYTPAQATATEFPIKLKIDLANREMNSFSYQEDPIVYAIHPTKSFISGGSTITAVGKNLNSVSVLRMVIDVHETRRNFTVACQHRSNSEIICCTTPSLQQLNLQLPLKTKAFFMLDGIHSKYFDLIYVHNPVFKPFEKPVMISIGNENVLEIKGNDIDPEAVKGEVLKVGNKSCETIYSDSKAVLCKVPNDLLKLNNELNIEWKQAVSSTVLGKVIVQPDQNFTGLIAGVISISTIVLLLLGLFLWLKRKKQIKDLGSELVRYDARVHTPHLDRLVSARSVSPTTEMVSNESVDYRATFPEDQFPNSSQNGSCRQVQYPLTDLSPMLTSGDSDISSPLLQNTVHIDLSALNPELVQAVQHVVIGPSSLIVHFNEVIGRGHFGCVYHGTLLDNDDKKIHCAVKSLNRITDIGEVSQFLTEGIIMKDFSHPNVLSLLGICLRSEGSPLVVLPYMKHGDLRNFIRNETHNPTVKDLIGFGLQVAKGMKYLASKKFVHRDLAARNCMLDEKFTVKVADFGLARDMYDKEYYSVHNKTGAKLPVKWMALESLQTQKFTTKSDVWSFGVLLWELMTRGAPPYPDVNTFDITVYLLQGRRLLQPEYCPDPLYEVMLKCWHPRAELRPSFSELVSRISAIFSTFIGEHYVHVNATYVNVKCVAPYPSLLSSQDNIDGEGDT
T3 sequence (P00533 whole entry, the tested form may be a part): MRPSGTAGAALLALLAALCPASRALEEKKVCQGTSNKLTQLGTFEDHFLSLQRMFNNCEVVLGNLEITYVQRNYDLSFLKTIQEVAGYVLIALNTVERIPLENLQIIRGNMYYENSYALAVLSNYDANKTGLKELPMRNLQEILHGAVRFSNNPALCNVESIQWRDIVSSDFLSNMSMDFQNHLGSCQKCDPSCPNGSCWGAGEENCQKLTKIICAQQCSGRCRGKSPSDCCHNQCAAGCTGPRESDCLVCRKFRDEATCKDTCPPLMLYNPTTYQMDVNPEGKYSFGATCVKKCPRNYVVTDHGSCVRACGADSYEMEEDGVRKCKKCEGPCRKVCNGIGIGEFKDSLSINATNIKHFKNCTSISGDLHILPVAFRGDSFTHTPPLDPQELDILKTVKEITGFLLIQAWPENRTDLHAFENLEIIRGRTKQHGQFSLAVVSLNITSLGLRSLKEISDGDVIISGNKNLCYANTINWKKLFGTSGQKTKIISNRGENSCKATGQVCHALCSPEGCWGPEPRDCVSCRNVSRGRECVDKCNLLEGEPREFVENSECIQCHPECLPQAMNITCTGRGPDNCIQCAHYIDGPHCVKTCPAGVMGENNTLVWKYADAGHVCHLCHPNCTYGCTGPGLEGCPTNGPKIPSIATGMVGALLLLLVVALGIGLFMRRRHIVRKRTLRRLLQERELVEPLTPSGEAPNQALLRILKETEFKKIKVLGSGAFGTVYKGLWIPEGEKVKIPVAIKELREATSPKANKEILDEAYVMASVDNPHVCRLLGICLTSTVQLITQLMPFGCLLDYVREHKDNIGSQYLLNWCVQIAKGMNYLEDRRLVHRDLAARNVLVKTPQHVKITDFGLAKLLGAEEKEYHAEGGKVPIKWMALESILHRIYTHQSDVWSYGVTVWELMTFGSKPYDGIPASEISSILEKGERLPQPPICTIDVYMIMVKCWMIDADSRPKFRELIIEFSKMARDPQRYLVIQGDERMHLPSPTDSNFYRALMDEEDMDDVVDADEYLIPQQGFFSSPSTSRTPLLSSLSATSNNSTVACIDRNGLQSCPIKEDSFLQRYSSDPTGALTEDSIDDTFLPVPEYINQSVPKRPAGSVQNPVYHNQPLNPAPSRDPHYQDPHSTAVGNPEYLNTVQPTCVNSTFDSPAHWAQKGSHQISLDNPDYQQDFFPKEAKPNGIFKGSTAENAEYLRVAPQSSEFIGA
Chain of Tyrosine-protein kinase ABL1 (P00519 whole entry): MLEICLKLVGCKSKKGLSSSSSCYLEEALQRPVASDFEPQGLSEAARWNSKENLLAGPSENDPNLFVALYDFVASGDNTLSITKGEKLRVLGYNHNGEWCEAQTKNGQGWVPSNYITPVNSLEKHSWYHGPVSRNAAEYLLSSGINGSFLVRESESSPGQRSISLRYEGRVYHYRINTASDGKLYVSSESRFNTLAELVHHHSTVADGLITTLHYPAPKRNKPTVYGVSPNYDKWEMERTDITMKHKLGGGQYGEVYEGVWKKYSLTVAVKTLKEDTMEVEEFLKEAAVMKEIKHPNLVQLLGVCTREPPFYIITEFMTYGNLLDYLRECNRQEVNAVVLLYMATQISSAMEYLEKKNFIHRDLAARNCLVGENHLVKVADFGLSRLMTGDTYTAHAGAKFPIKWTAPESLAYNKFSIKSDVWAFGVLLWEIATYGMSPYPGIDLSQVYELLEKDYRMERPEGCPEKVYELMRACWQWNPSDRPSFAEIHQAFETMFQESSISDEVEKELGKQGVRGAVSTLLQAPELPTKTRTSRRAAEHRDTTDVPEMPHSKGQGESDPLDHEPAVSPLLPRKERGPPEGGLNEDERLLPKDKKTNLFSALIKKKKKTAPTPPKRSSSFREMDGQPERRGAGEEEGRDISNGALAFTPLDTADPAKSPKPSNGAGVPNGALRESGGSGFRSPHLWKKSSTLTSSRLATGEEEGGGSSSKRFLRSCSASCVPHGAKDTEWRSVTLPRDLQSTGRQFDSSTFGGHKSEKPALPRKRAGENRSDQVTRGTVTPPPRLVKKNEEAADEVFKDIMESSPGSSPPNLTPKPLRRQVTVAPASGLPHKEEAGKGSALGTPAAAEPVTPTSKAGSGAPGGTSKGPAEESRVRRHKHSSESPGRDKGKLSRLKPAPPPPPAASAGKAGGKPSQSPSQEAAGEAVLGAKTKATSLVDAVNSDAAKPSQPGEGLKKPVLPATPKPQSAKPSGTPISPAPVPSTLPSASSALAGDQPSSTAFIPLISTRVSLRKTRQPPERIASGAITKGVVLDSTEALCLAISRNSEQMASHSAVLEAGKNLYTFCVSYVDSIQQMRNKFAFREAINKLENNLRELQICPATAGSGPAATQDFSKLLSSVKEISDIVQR

IC50 (MKN-45): 290 nM
IC50 (MDA-MB-231): 12100 nM
inhibition [1]: Dose-dependent effect
inhibition [2]: Active
half-life [3]: 5.7 h
clearance [4]: 53 mL/min/kg
IC50 (NCI-H661): 16200 nM
inhibition [5]: inactive
bioavailability [6]: 12.8%
IC50 [7]: > 1000 nM
inhibition [8]: Active
IC50 (BaF3): 580 nM
inhibition [9]: Active
IC50 [10]: > 1000 nM
IC50 [11]: > 1000 nM
IC50 [12]: > 1000 nM
IC50 [14]: > 1000 nM
inhibition [15]: Active
IC50 [16]: > 1000 nM
inhibition [17]: Dose-dependent effect
IC50 (NCI-H441): 15500 nM
inhibition [18]: inactive
inhibition [19]: Active
inhibition [20]: Active
inhibition [21]: Active
IC50 [22]: > 1000 nM
inhibition [23]: Active
SMILES: C[C@@H](Sc1cc(-c2cnn(C3CCNCC3)c2)cnc1N)c1c(Cl)ccc(F)c1Cl
IC50 [13]: 710 nM
